Series [1] concerns HaCaT. Nature of the series: Antipyretic activity in human HaCaT cells assessed as inhibition of TNFalpha-induced PGE2 production at 50 uM pre-incubated for 2 hrs before TNFalpha stimulation for 24 hrs by ELISA. Format: functional, cell-based. In short, it runs like this: (§1)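 HaCaT keratinocytes, seeded at 1.5 × 10^5 cells/well and grown overnight, then serum-starved 12 h. Pretreated with compounds for 2 h, then stimulated 24 h with 20 ng/mL TNF-α; unstimulated cells as negative control. Supernatant PGE2 quantified by ELISA, absorbance 450 nm. Means ± SD of three independent experiments.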
(An ELISA detects its analyte on a solid surface through an enzyme-linked reagent.)

Series [2] concerns HaCaT. Nature of the series: Antipyretic activity in human HaCaT cells assessed as inhibition of TNFalpha-induced PGE2 production at 100 uM pre-incubated for 2 hrs before TNFalpha stimulation for 24 hrs by ELISA. It counts as functional, cell-based. An outline of the steps:
as §1

The test system of series [3] is HaCaT. Nature of the series: Cytotoxicity in human HaCaT cells assessed as reduction in cell viability at 100 uM incubated for 2 4 hrs by MTT assay. It counts as cell-based. An outline of the steps:
(§2)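 MTT viability in HaCaT cells seeded at 10^4 cells/well. After 12 h, compounds added in serum-free medium for 24 h, then MTT 4 h. Formazan dissolved in DMSO, absorbance read at 550 nm. Triplicate wells, experiments repeated at least three times.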
On the technique in general: Formazan colour is commonly taken as a measure of viable cells.

The test system of series [4] is HaCaT. The series is described as follows: Cytotoxicity in human HaCaT cells assessed as reduction in cell viability at 50 uM incubated for 2 4 hrs by MTT assay. It counts as cell-based. In short, it runs like this: as §2
The subject of a further series is Mus musculus. The series is described as follows: Antipyretic activity in ICR mouse assessed as suppression of LPS-induced febrile response measured at 10 mg/kg, po administered 30 mins before LPS injection and measured up to 6 hrs post LPS injection. Format: functional, organism-based. In short, it runs like this:
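Male 8-week-old ICR mice, 5 per group, reverse 12 h light/dark cycle. Compound suspended in 0.5% carboxymethyl cellulose, given orally 30 min before i.p. LPS (0.5 mg/kg in pyrogen-free PBS). Baseline rectal Tb from six readings over 2 h, then Tb followed to 6 h post-LPS. Each hour compared to LPS group, Student t-test, p < 0.05.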

Setting [5] is: 50 uM, in the assay text read “at 50 uM” for “at 100 uM”.

The values that follow come from ChEMBL document CHEMBL4387794, “Constituents of the Edible Leaves of Melicope pteleifolia with Potential Analgesic Activity” (J Nat Prod, 2019).

Molecules are shown by their SMILES. The source made the active and inactive calls. The calls are words filed in the database; no cut-off is given here.

For `COc1cc(/C=C/C(=O)OC[C@H]2O[C@@H](c3c(O)c(C(C)=O)c(O)c([C@@H]4O[C@H](COC(=O)/C=C/c5ccc(O)c(OC)c5)[C@@H](O)[C@H](O)[C@H]4O)c3O)[C@H](O)[C@@H](O)[C@@H]2O)ccc1O`, the inhibition result with HaCaT [1] and in the series with HaCaT [2] (setting [5]) was “Active” throughout. Moreover, the figures for the Activity entry with HaCaT [3] and with HaCaT [4] were “Toxic” and “Non-Toxic”, respectively.

For the molecule `CC(=O)c1c(O)c([C@@H]2O[C@H](COC(=O)/C=C/c3ccc(O)cc3)[C@@H](O)[C@H](O)[C@H]2O)c(O)c([C@@H]2O[C@H](COC(=O)/C=C/c3ccc(O)cc3)[C@@H](O)[C@H](O)[C@H]2O)c1O`, the inhibition entry with HaCaT [1] and in the series on HaCaT [2] (100 uM) was “Active” in each case. In the series on HaCaT [3], the Activity result was “Non-Toxic”.

`CC(=O)c1c(O)c([C@@H]2O[C@H](CO)[C@@H](O)[C@H](O)[C@H]2O)c(O)c([C@@H]2O[C@H](COC(=O)c3ccccc3)[C@@H](O)[C@H](O)[C@H]2O)c1O`: the inhibition entry in the series with HaCaT [1] and with HaCaT [2] (100 uM) was “Active” in each case. Also, the Activity result with HaCaT [3] is “Non-Toxic”.

In the case of `CC(=O)c1c(O)c([C@@H]2O[C@H](CO)[C@@H](O)[C@H](O)[C@H]2O)c(O)c2c1O[C@@]1(C2)O[C@H](CO)[C@@H](O)[C@@H]1O`, the inhibition result in the series on HaCaT [1] and with HaCaT [2] (100 uM) was “Active” throughout. Moreover, in the series on HaCaT [3], the Activity entry is recorded as “Non-Toxic”.

For `CC(=O)c1c(O)c([C@@H]2O[C@H](CO)[C@@H](O)[C@H](O)[C@H]2O)c(O)c2c1O[C@]1(C2)O[C@H](CO)[C@@H](O)[C@H]1O`, the inhibition entry in the series with HaCaT [1] and in the series on HaCaT [2] (100 uM) was “Active” throughout. For the same molecule, the Activity entry in the series with HaCaT [3] is on record as “Non-Toxic”.

As to `CC(=O)Oc1ccccc1C(=O)O`, the inhibition result in the series with HaCaT [2] (100 uM) is “Active”.

Take `CC(=O)c1c(O)c([C@@H]2O[C@H](CO)[C@@H](O)[C@H](O)[C@H]2O)c(O)c([C@@H]2O[C@H](COC(=O)[C@H]3[C@H](C(=O)OC[C@H]4O[C@@H](c5c(O)c(C(C)=O)c(O)c([C@@H]6O[C@H](CO)[C@@H](O)[C@H](O)[C@H]6O)c5O)[C@H](O)[C@@H](O)[C@@H]4O)[C@@H](c4ccc(O)cc4)[C@@H]3c3ccc(O)cc3)[C@@H](O)[C@H](O)[C@H]2O)c1O`: the inhibition result in the series with HaCaT [1] and in the series with HaCaT [2] (100 uM) was “Active” throughout. For the same molecule, the Activity result with HaCaT [3] is “Non-Toxic”.

Consider `CC(=O)c1c(O)c([C@@H]2O[C@H](CO)[C@@H](O)[C@H](O)[C@H]2O)c(O)c([C@@H]2O[C@H](CO)[C@@H](O)[C@H](O)[C@H]2O)c1O`, for which the inhibition result in the series on HaCaT [1] and with HaCaT [2] (100 uM) was “Active” throughout. Besides, the Activity entry in the series with HaCaT [3] is on record as “Non-Toxic”. The result with Mus musculus was Active.

In the case of `COc1cc(/C=C/C(=O)OC[C@H]2O[C@@H](c3c(O)c(C(C)=O)c(O)c([C@@H]4O[C@H](COC(=O)/C=C/c5ccc(O)cc5)[C@@H](O)[C@H](O)[C@H]4O)c3O)[C@H](O)[C@@H](O)[C@@H]2O)ccc1O`, the inhibition entry in the series on HaCaT [1] and in the series with HaCaT [2] (setting [5]) was “Active” throughout. For the same molecule, the Activity result in the series on HaCaT [3] was “Toxic”; in the series on HaCaT [4], “Non-Toxic”.

`COc1cc(/C=C/C(=O)OC[C@H]2O[C@@H](c3c(O)c(C(C)=O)c(O)c([C@@H]4O[C@H](CO)[C@@H](O)[C@H](O)[C@H]4O)c3O)[C@H](O)[C@@H](O)[C@@H]2O)ccc1O`: the inhibition entry in the series with HaCaT [1] and with HaCaT [2] (100 uM) was “Active” each time. The Activity result with HaCaT [3] is listed as “Non-Toxic”.

`CC(=O)c1c(O)c([C@@H]2O[C@H](CO)[C@@H](O)[C@H](O)[C@H]2O)c(O)c2c1O[C@]1(C2)O[C@H](CO)[C@@H](O)[C@@H]1O`: the inhibition result with HaCaT [1] and in the series on HaCaT [2] (100 uM) was “Active” in each case. The Activity result in the series with HaCaT [3] was “Non-Toxic”.

`CC(=O)c1c(O)c([C@@H]2O[C@H](CO)[C@@H](O)[C@H](O)[C@H]2O)c(O)c2c1O[C@@]1(C2)O[C@H](CO)[C@H](O)[C@@H]1O`: the inhibition result in the series with HaCaT [1] and in the series with HaCaT [2] (100 uM) was “Active” in each case. Further, in the series with HaCaT [3], the Activity entry was “Non-Toxic”.

Turning to `CC(=O)c1c(O)c([C@@H]2O[C@H](CO)[C@@H](O)[C@H](O)[C@H]2O)c(O)c2c1O[C@@]1(C2)O[C@@H](CO)[C@H](O)[C@H]1O`, the inhibition result with HaCaT [1] and in the series with HaCaT [2] (100 uM) was “Active” throughout. The Activity entry with HaCaT [3] was “Non-Toxic”.

On to `CC(=O)c1c(O)c([C@@H]2O[C@H](CO)[C@@H](O)[C@H](O)[C@H]2O)c(O)c([C@@H]2O[C@H](COC(=O)/C=C/c3ccc(O)cc3)[C@@H](O)[C@H](O)[C@H]2O)c1O`, for which the inhibition result in the series with HaCaT [1] and with HaCaT [2] (100 uM) was “Active” in each case. For the same molecule, the Activity entry in the series on HaCaT [3] is “Non-Toxic”.
